Results from ChEMBL document CHEMBL1914431, “Discovery of a novel series of nonacidic benzofuran EP1 receptor antagonists” (Bioorg Med Chem Lett, 2011).
Converted amounts (≈) assume the structure as drawn. The source made the active and inactive calls. No cut-off for these calls is given here.

Key:
[1] = test system: Rattus norvegicus; experiment: Analgesic activity in rat assessed as reversal of complete Freund's adjuvant-induced inflammatory pain at 10 mg/kg, po after 1 hr post dose; assay type: functional
Summary of the method: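 Rat CFA inflammatory pain model. Oral dosing in 1% methylcellulose. Hypersensitivity reversal is read by weight bearing, at 1 h post-dose. The 5 mg/kg study was also read at 3 h. Dose-response groups were 3, 10 and 30 mg/kg, or 1, 3 and 10 mg/kg, with ED50 derived. Celecoxib at 10 mg/kg po served as the standard.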

[2] = Ratio of drug level in brain to blood in rat complete Freund's adjuvant-induced inflammatory pain model at 10 mg/kg, po after 1 hr; assay type: ADME, organism-based; design: dose 10 mg/kg, route oral; settings: read-out: BBR
Summary of the method: (§1)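 Blood and brain samples are taken from CFA rats after oral dosing in 1% methylcellulose. Sampling is at 1 h post-dose, and at 3 h in the 5 mg/kg study. Concentrations are in µM or nM, n = 7 or n = 6 for blood and n = 3 for brain. The brain:blood ratio is calculated from the same rats.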

[3] = Volume of distribution at steady state in rat at 1 mg/kg, iv; assay type: ADME, organism-based; design: dose 1 mg/kg, route intravenous; settings: in vivo, read-out: Vdss
[4] = molecular target: T1, Prostaglandin E2 receptor EP1 subtype (Homo sapiens, UniProt P34995); experiment: Displacement of [3H]GW875240X from human prostanoid EP1 receptor expressed in CHO-K1 cells after 45 mins by topcount liquid scintillation counting; assay type: cell-based
T1 sequence (P34995 whole entry): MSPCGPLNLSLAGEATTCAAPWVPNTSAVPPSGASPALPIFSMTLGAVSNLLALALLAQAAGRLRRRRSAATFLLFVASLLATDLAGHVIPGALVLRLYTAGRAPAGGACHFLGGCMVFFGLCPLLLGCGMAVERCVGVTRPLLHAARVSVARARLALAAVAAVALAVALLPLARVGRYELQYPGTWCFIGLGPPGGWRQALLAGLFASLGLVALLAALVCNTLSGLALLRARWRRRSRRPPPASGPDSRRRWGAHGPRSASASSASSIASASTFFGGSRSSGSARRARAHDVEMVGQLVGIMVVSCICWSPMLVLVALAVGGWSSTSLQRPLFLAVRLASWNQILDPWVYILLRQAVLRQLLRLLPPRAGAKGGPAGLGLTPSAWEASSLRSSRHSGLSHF
Summary of the method: (§2)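 Radioligand binding at the EP1 receptor. Either [3H]-GW875240X or [3H]-PGE2 is the displaced ligand. Values are pIC50, means of at least three experiments.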

[5] = test system: Blood; experiment: Fraction unbound in blood of po dosed rat complete Freund's adjuvant-induced inflammatory pain model; assay type: ADME, organism-based; settings: in vivo
[6] = Solubility of the compound in simulated gastric fluid after 1 hr; assay type: physicochemical
Summary of the method: (§3)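 Solubility is measured after 1 h in water, SGF, FaSSIF and FeSSIF, in µg/mL.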

[7] = test system: Brain; experiment: Fraction unbound in brain of po dosed rat complete Freund's adjuvant-induced inflammatory pain model; assay type: ADME, organism-based; settings: in vivo
[8] = test system: Liver microsomes; experiment: Intrinsic clearance in human liver microsomes; assay type: ADME, Microsome
[9] = Drug level in brain of rat complete Freund's adjuvant-induced inflammatory pain model at 10 mg/kg, po after 1 hr; assay type: ADME, organism-based; design: dose 10 mg/kg, route oral; settings: read-out: Drug uptake; summary of the method: as §1
[10] = Half life in rat at 1 mg/kg, iv; assay type: ADME, organism-based; design: dose 1 mg/kg, route intravenous; settings: in vivo
[11] = Solubility of the compound in fasted state simulated intestinal fluid after 1 hr; assay type: physicochemical; summary of the method: as §3
[12] = Drug level in blood of rat complete Freund's adjuvant-induced inflammatory pain model at 10 mg/kg, po after 1 hr; assay type: ADME, organism-based; design: dose 10 mg/kg, route oral; settings: read-out: Drug uptake; summary of the method: as §1
[13] = Lipophilicity, log D of compound at pH 7.4 by shake flask method; assay type: physicochemical; settings: buffer
Summary of the method: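 Log D is determined by the shake flask method at pH 7.4.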

[14] = Blood clearance in rat at 1 mg/kg, iv; assay type: ADME, organism-based; design: dose 1 mg/kg, route intravenous
[15] = test system: Rattus norvegicus; experiment: Analgesic activity in rat chronic joint pain model at 30 mg/kg, po bid; assay type: functional, organism-based; design: dose 30 mg/kg
Summary of the method: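 Rat joint pain model of chronic inflammatory pain. Oral dosing b.i.d. at 1, 3, 10 and 30 mg/kg, or at 0.3, 1, 3 and 10 mg/kg. Reversal of hypersensitivity is scored, with statistical significance testing, and ED50 is calculated.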

[16] = Solubility of the compound in water after 1 hr; assay type: physicochemical; summary of the method: as §3
[17] = molecular target: T1, Prostaglandin E2 receptor EP1 subtype; experiment: Displacement of [3H]PGE2 from human prostanoid EP1 receptor expressed in CHO-K1 cells after 30 mins by topcount liquid scintillation counting; assay type: cell-based; summary of the method: as §2
[18] = molecular target: T1, Prostaglandin E2 receptor EP1 subtype; experiment: Antagonist activity at human recombinant EP1 receptor expressed in CHO-K1 cells assessed as inhibition of PGE2-mediated intracellular calcium mobilization by FLIPR method; assay type: functional, cell-based
[19] = molecular target: T2, Prostaglandin E2 receptor EP3 subtype (Homo sapiens, UniProt P43115); experiment: Antagonist activity at human recombinant EP3 receptor expressed in CHO-K1 cells assessed as inhibition of PGE2-mediated intracellular calcium mobilization by FLIPR method; assay type: functional, cell-based
T2 sequence (P43115 whole entry): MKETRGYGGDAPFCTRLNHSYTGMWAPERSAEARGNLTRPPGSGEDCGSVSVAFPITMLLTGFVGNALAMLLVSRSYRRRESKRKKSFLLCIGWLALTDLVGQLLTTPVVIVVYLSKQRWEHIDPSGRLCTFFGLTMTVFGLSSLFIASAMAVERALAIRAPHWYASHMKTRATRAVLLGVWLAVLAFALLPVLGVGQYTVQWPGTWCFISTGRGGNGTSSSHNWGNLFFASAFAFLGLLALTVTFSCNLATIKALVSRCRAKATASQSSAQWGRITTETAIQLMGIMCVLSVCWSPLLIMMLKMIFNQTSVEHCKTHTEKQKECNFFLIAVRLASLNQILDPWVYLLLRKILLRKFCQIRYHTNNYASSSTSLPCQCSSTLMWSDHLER

SMILES: Cc1cc(C(=O)NN2CCOCC2)nn1Cc1cc(Cl)cc2cc(-c3ccccc3)oc12
- Activity [1]: 49%
- Kp at 1 h [2]: 1.7
- Vd [3]: 3.5 L/kg
- IC50 [4]: 10 nM
- Fu [5]: 0.662%
- solubility at 1 h [6]: 227 µg/mL (≈ 503 µM)
- Fu [7]: 0.17%
- CL [8]: 1.1 mL/min/g
- concentration at 1 h [9]: 3.97 µM
- half-life [10]: 2.1 h
- solubility at 1 h [11]: 382 µg/mL (≈ 847 µM)
- concentration at 1 h [12]: 2.34 µM
- logD [13]: 3
- clearance [14]: 22 mL/min/kg
- Activity [15]: Active
- solubility at 1 h [16]: 171 µg/mL (≈ 379 µM)

SMILES: Cc1cc(C(=O)O)nn1Cc1cc(Cl)cc2cc(C3CCCCC3)oc12
- IC50 [4]: 3.98 nM

SMILES: Cc1cc(C(=O)NC2CC2)nn1Cc1cc(Cl)cc2cc(-c3ccccc3)oc12
- IC50 [4]: 5.01 nM

SMILES: Cc1cc(C(=O)O)nn1Cc1cc(Cl)cn2cc(C(C)C)cc12
- IC50 [17]: 126 nM

SMILES: Cc1cc(C(=O)N[C@H]2CC[C@H](O)CC2)nn1Cc1cc(Cl)cc2cc(-c3ccccc3)oc12
- IC50 [4]: 7.94 nM

SMILES: Cc1cc(C(=O)NC2CCOCC2)nn1Cc1cc(Cl)cc2cc(C(C)C)oc12
- IC50 [17]: 63.1 nM

SMILES: CO[C@H]1CC[C@H](NC(=O)c2cc(C)n(Cc3cc(Cl)cc4cc(C(C)C)oc34)n2)CC1
- IC50 [4]: 316 nM

SMILES: Cc1cc(NC(=O)C2CCNCC2)nn1Cc1cc(Cl)cc2cc(-c3ccccc3)oc12
- IC50 [4]: 100 nM

SMILES: Cc1cc(NC(=O)C2(F)CCNCC2)nn1Cc1cc(Cl)cc2cc(-c3ccccc3)oc12
- IC50 [4]: 39.8 nM

SMILES: Cc1cc(C(=O)NC[C@H]2CCCO2)nn1Cc1cc(Cl)cc2cc(-c3ccccc3)oc12
- IC50 [4]: 6.31 nM

SMILES: Cc1cc(C(=O)O)nn1Cc1cc(Cl)cn2cc(C(C)C)nc12
- IC50 [17]: 501 nM

SMILES: Cc1cc(C(=O)O)nn1Cc1cc(Cl)cc2cc(C(C)C)oc12
- Ki [18]: 0.398 nM
- IC50 [17]: 5.01 nM
- Ki [19]: 1000 nM

SMILES: Cc1cc(C(=O)O)nn1Cc1cc(Cl)cc2nc(C(C)C)cn12
- IC50 [17]: > 1000 nM

SMILES: Cc1cc(C(=O)NC2CCNCC2)nn1Cc1cc(Cl)cc2cc(C(C)C)oc12
- IC50 [17]: 794 nM

SMILES: Cc1cc(C(=O)O)nn1Cc1cc(Cl)cc2cc(C(C)(C)C)oc12
- IC50 [4]: 63.1 nM
